Screening results: PubChem, several laboratories
A selection: hits, their analogues and other compounds. The true share with any hit is near 12%.
Diaphorase act: activates diaphorase or chemically reduces, flagging diaphorase assay artifacts | Diaphorase/resazurin coupled assay, resorufin fluorescence, 16 min; hits give high values; 1 = vehicle wells, 0 = NADH-free wells | activation factor at 20 µM | 190,000 compounds, 0.005% hits;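 active = diaphorase activity raised at least twofold by the compound at 20 µM; inactive = activation factor below 2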
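Measured by – red resorufin fluorescence at 544/590 nm excitation/emission · Test system – Clostridium kluyveri diaphorase, purified enzyme · Incubation – reaction time 16 min, room temperature · Buffer or medium – 50 mM HEPES pH 7.4 with 4.542 mM MgCl2, 0.005% Tween 20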
ROMK mod: modulates human ROMK potassium channel activity; 130,000 compounds, 2% hits; Tet-inducible ROMK, thallium flux fluorescence; actives lie on both sides; AID 1918; B-score at 10 µM;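 active = signal ratio slope over the read window, or its plate-corrected B-score, at least 3 SD from the plate mean, either direction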;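 also: B-score of the F/F0 ratio slope over 7 to 12 s after thallium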
Target sequence (P48048 whole entry, looked up): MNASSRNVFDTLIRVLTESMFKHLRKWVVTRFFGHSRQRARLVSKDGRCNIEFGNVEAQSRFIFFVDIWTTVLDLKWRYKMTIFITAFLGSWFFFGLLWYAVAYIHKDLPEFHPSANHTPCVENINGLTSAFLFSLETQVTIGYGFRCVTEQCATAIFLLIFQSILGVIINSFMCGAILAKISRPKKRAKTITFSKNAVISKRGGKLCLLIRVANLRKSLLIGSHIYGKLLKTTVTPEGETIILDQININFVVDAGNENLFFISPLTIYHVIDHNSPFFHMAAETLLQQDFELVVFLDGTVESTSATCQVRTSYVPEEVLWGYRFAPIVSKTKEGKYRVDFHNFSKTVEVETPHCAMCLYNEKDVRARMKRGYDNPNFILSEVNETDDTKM
WT yeast gro inh: growth inhibition of WT yeast, mitochondrial fusion screen. mitochondrial fusion phenotypic screen, WT strain. inhibition, % at 10 µM. 190,000 compounds, 2.1% hits. AID 1362; in the data active = inhibition above about 58%; tested in S. cerevisiae
L major viab: inhibitors of Leishmania major promastigote growth | 200,000 compounds, 9% hits | inhibition, % at 10 µM | Leishmania major promastigotes, resazurin fluorescence viability | AID 1063; in the data active = inhibition above about 50%;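 also: promastigotes grown with compound for 44 hours at 28 °C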
Diaph inh CS: inhibits diaphorase or chemically oxidizes, flagging diaphorase assay artifacts | diaphorase resazurin-to-resorufin fluorescence, NADH, 16 min; bacterial (C. kluyveri) enzyme, not human | inhibition, % at 20 µM | 190,000 compounds, 0.69% hits;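 active = primary screen inhibition at 20 µM above a set limit, cut at about 50% in these data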;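 also: plate controls were DMSO with full reaction for no effect and wells lacking NADH for full effect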
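System: Bacterial diaphorase enzyme (C. kluyveri) | Incubation: 16-min room-temperature incubation before reading | Benchmarks: No-NADH positive control and DMSO neutral control | Measured by: Resorufin fluorescence 544/590 nm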
KCC2 mod: KCC2 (human) Cl- transport modulation; KCC2 cells, thallium flux FluoZin-2 fluorescence; AID 1456; Q9H2X9; B-score of Tl+ flux slope (higher = more flux/activation; lower = inhibition) at 10 µM; 190,000 compounds, 2.2% hits;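 active = thallium flux slope and its plate-corrected score both differing from the plate sample mean at a set confidence after two filtering rounds, in either direction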;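 also: slope of fluorescence scaled to starting intensity during 10 to 20 s after thallium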
KCC2 secondary: KCC2 (human) modulation, secondary assay; shares compounds with KCC2 mod; HEK293-KCC2, thallium flux, FluoZin2 fluorescence; hits give high values; normalised thallium flux (F/F0 slope) at 10 µM; 3,700 compounds, 15% hits;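 active = thallium flux slope above the same plate's solvent-only control mean plus 3 SD; inconclusive = the two replicate wells disagree; inactive = no significant difference from solvent-only control wells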
KCC2 bumet counter: bumetanide-insensitive thallium flux in KCC2 cells with ouabain, counter-screen | 3,700 compounds, 49% hits | normalized thallium flux at 10 µM | shares compounds with KCC2 mod | AID 1714 | HEK293-KCC2 + bumetanide/ouabain, thallium flux FluoZin2; hits give high values;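 active = thallium entry rate above the same plate's blocked-transporter control wells by more than 3 SD; inconclusive = the two repeat wells disagree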;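 also: raw slope of fluorescence over initial fluorescence between 10 and 20 s after thallium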
KCC2 secondary2: KCC2 (human) modulation, second secondary assay; shares compounds with KCC2 mod; HEK293-KCC2, thallium flux FluoZin2 fluorescence; actives lie on both sides; F/F0 rise rate, 10–20 s post-thallium; normalized thallium flux at 10 µM; 3,700 compounds, 23% hits;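 active = thallium flux slope more than 3 SD above or below the plate's solvent-only control mean, mostly below; inconclusive = the two repeat wells disagreed; inactive = no significant shift from solvent-only controls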;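 also: raw slope with 0.1% DMSO as baseline and bumetanide as block control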
HEK293 Tl flux: acts in parental HEK cells, KCC2 counter-screen; shares compounds with KCC2 mod; HEK293 parental cells, thallium flux FluoZin2, ouabain; baseline-ratio fluorescence slope, 10–20 s after thallium; thallium flux rate (normalised fluorescence) at 10 µM; 3,700 compounds, 46% hits;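 active = thallium flux rate significantly above the same plate's solvent-only control wells, beyond their mean plus 3 SD; inconclusive = the two replicate wells gave conflicting results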
KCC2 ouabain: modulates human KCC2 on retest with ouabain; shares compounds with KCC2 mod; HEK293-KCC2, thallium flux FluoZin2 fluorescence; bidirectional: low = inhibitor, high = activator; raw Tl+ flux slope (below DMSO = inhibition, above = activation) at 10 µM; 3,700 compounds, 48% hits; AID 1717;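 active = thallium flux slope beyond 3 SD from same-plate DMSO control mean in most replicates, usually higher, sometimes lower; inconclusive = repeat tests gave conflicting results; inactive = no significant difference from controls in most replicates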;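 also: slope of initial-normalized fluorescence between seconds 10 and 20 after thallium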
HEK293 Tl flux2: parental HEK flux effect, counter-screen 2 | shares compounds with KCC2 mod | HEK293 parental, thallium flux FluoZin-2 fluorescence slope | thallium flux slope at 10 µM | 3,700 compounds, 33% hits | AID 1718;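 active = thallium flux slope above the same plate's solvent-control mean plus 3 SD in both duplicate wells; inconclusive = duplicate wells that disagreed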;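 also: run without ouabain in cells lacking the KCC2 cotransporter; slope of fluorescence scaled to its starting value between 10 and 20 s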
An asterisk follows results filed as active; u = inconclusive; x = not tested or not shown.

SMILES	Diaphorase act	ROMK mod	WT yeast gro inh	L major viab	Diaph inh CS	KCC2 mod	KCC2 secondary	KCC2 bumet counter	KCC2 secondary2	HEK293 Tl flux	KCC2 ouabain	HEK293 Tl flux2
N#Cc1nc(COc2ccccc2F)oc1NCCc1ccccc1	0.8	0.0687	32.8	3.7	17.4	x	0.00534	u	0.0248*	0.00643*	0.0141*	0.0103
Cc1ccc([N+](=O)[O-])cc1S(=O)(=O)NCCc1cn2ccccc2n1	x	-0.413	x	x	x	0.839	x	x	x	x	x	x
O=C(N/N=C/c1ccc(N2CCOCC2)cc1)C1COc2ccccc2O1 (centres undefined)	1	-0.0835	-0.5	5.8	-1.7	0.0115	x	x	x	x	x	x
Oc1c(I)cc(Cl)c2cccnc12	0.6	x	56.8	-3.6	42.8	76.9*	0.00789	0.104*	0.067*	0.105*	0.11*	0.0408*
CCOc1ccc(CNC(=O)c2cc3oc4ccccc4c3n2C)cc1	1	0.904	9.0	-4.2	0.0	-0.424	x	x	x	x	x	x
COc1ccc(CNc2oc(COc3ccccc3)nc2C#N)cc1	0.8	-1.12	7.0	0.3	15.7	x	0.00748	u	0.0308	0.00702	u	0.00964
Cc1ccc(Cl)cc1Nc1nc(-c2sc(NC(=O)c3ccco3)nc2C)cs1	0.7	-0.164	28.4	49.9	25.5	-0.31	x	x	x	x	x	x
Cc1ccc(S(=O)(=O)c2c(N)n(CCN3CCOCC3)c3nc4ccccc4nc23)cc1C	1	x	6.8	-2.6	2.3	-0.021	x	x	x	x	x	x
O=C(NCc1ccco1)C1CC(c2cc(C(F)(F)F)cc(C(F)(F)F)c2)=NO1 (centres undefined)	x	x	x	x	x	-0.671	x	x	x	x	x	x
CCOC(=O)c1cc(-c2ccc(Cl)cc2)nc2onc(C)c12	0.8	-0.0506	-5.7	1.7	16.7	x	0.00749	0.00456	0.0287	0.00783	0.0187	0.0105
CCOC(=O)CSc1nnc(CNc2ccc(Cl)cc2)n1-c1ccccc1	1	-1.33	-1.7	-5.8	-4.1	0.0983	x	x	x	x	x	x
COc1ccc2occ(C(=O)c3cccs3)c2c1	0.8	-0.789	5.2	-2.3	24.9	x	0.00668	0.00708*	0.0296	0.00739	0.0193	0.0111
COc1ccc(CCNc2oc(COc3ccccc3)nc2C#N)cc1	0.9	-0.0243	37.2	10.1	6.8	x	0.0079	0.00471	0.0356	u	u	0.0108
O=C(NC(=S)NC1CCCc2ccccc21)c1ccco1 (centres undefined)	1	1.34	73.2*	3.9	0.4	63*	0.0305*	0.166*	0.0456*	0.0971*	0.114*	0.0349*
CC(=O)c1c(C)[nH]c(C(=O)OCc2ccccc2)c1C	0.8	2.06	15.6	-0.6	15.6	-0.429	x	x	x	x	x	x
CCn1c(C)nc2cc(C(=O)N=Nc3c(O)[nH]c4c(C)cc(C)cc34)ccc21	0.7	x	-5.1	-2.0	28.2	0.398	x	x	x	x	x	x
COc1ccc(OCCNc2cc(N3CCOCC3)ccc2[N+](=O)[O-])cc1	0.9	x	5.0	6.3	14.3	-4.74*	0.0083	0.00611	0.0338	0.00742	0.0211	0.0105
Clc1ccc(CSc2nnc(-c3c[nH]c4ccccc34)o2)cc1	0.8	-0.394	-0.6	7.5	19.3	x	x	x	x	x	x	x
C/C(=N\NC(=S)Nc1ccc(F)cc1)C1CC1	1	x	38.0	8.8	3.2	8.39*	0.00754	0.0236*	0.0362	0.0181*	0.0277*	0.0217*
Cc1cc2nc(N3C(=O)CNC3=S)sc2cc1C	0.8	0.521	40.2	2.0	16.2	19*	0.0188*	0.0579*	0.038	0.0257*	0.0406*	0.015*
Cc1ccc(-c2nc(=S)c3c(n2Cc2ccco2)CC(C)(C)OC3)cc1	0.7	-0.00169	14.2	-0.9	29.1	x	0.0174*	0.025*	0.033	0.0114*	0.0282	0.0119*
S=c1nc(-c2csc3c2CCCC3)[nH][nH]1	0.7	-0.507	33.6	12.6	26.2	4.2*	0.0158	0.0156*	0.0313	0.0148*	0.0221*	0.0172*
Cc1ccc(CN2CC(C(=O)Nc3ccc4c(C)cc(=O)oc4c3)CC2=O)cc1 (centres undefined)	0.8	x	6.4	4.5	15.1	0.013	x	x	x	x	x	x
O=C1c2cccc3c([N+](=O)[O-])ccc(c23)C(=O)N1Cc1cccnc1	0.8	-2.67	64.4*	99.9*	20.3	-5.01*	0.00411*	u	0.0263*	0.00579*	0.0138*	0.00842*
COc1ccc(-c2[nH]n(-c3ccc([N+](=O)[O-])cc3)c(=O)c2C=NCc2ccc(F)cc2)cc1	0.9	1.34	-4.5	-0.8	11.7	0.652	x	x	x	x	x	x
